Results from different studies.
Values after ≈ are worked out from the molar mass of the structure shown.

`CC1(C)CC[C@]2(NC(=O)N3CCC[C@H]3CO)CC[C@]3(C)C(=CC[C@@H]4[C@@]5(C)CC[C@@H]6OC(C)(C)OC[C@@]6(C)[C@@H]5CC[C@]43C)[C@@H]2C1` gave an inhibition of 95.8% (Leishmania mexicana; parasite growth, resazurin; 50 µM, amastigote).
`CC(=O)OC1c2c(ccc3ccc(=O)oc23)OC(C)(C)C1OC(=O)C(C)(O)C(C)O` (stereo not drawn) has an inhibition of 33.8% (tubulin polymerisation, inhibitor; 10 µM).
The EC50 of `Cc1ccc(-c2nc3ccccc3s2)cc1NC(=O)c1cc([N+](=O)[O-])c(F)cc1F` is reported as 0.64 µM (Leishmania mexicana; parasite growth; J774.A1; intracellular, amastigote).
For `O=C(O)CN1C(=O)/C(=C/c2ccc(-c3ccc(N(c4ccccc4)c4ccccc4)cc3)c3ccccc23)SC1=S`, the MIC was 500 mg/L (≈ 873 µM) (Staphylococcus epidermidis; microbial growth, broth dilution; ATCC12228).
With `Cc1n(Cc2ccc3ccccc3n2)cc[n+]1Cc1ccc2ccccc2c1` the TGI was 3.81 µM (HOP-92; cell growth or viability, SRB).
The inhibition of `CC1(C)CC[C@]2(NC(=O)N3CCCC3)CC[C@]3(C)C(=CC[C@@H]4[C@@]5(C)CC[C@H](O)[C@@](C)(CO)[C@@H]5CC[C@]43C)[C@@H]2C1` is reported as 99% (Leishmania mexicana; parasite growth, resazurin; 50 µM, amastigote).
`COC(=O)[C@]1(O)C[C@@H](O)[C@@H](O)[C@H](OC(=O)/C=C/c2ccc(O)c(O)c2)C1` gave an inhibition of 16.9% (tubulin polymerisation, inhibitor; 10 µM).
The MBC of `O=C(O)CN1C(=O)/C(=C/c2ccc(-c3ccc(N(c4ccccc4)c4ccccc4)cc3)c3ccccc23)NC1=S` is reported as over 1000 mg/L (Staphylococcus epidermidis; microbial killing, broth dilution; ATCC12228).
With `O=c1c(O)c(-c2ccc(O)cc2)oc2cc(O)cc(O)c12` the inhibition was 15% (tubulin polymerisation, inhibitor; 10 µM).
`COC(=O)[C@]12CCC(C)(C)C[C@H]1C1=CC[C@@H]3[C@@]4(C)CC[C@@H]5O[C@H]([C@H](O)[C@@H](O)[C@H](O)[C@H](O)CO)OC[C@@]5(C)[C@@H]4CC[C@@]3(C)[C@]1(C)CC2` gave an inhibition of 100% (Leishmania mexicana; parasite growth, resazurin; 50 µM, amastigote).
`COc1c2ccoc2cc2oc(=O)ccc12` has an inhibition of 22.5% (tubulin polymerisation, inhibitor; 10 µM).
`CC1(C)CC[C@]2(C(=O)O)CC[C@]3(C)C(=CC[C@@H]4[C@@]5(C)CC[C@@H]6OCOC[C@@]6(C)[C@@H]5CC[C@]43C)[C@@H]2C1` has an inhibition of 97.5% (Leishmania mexicana; parasite growth, resazurin; 50 µM, amastigote).
With `O=C1NC(=S)S/C1=C\c1c2ccccc2c(-c2ccc(N(c3ccccc3)c3ccccc3)cc2)c2ccccc12` the MBC was over 1000 mg/L (Staphylococcus epidermidis; microbial killing, broth dilution; ATCC12228).
For `O=C(Nc1ccc(Cl)c(Cl)c1)c1cc([N+](=O)[O-])c(F)cc1Cl`, the EC50 was 0.95 µM (Leishmania mexicana; parasite growth; J774.A1; intracellular, amastigote).
The inhibition of `CC1(C)CC[C@]2(CO)CC[C@]3(C)C(=CC[C@@H]4[C@@]5(C)CC[C@@H]6O[C@H]([C@H](O)[C@@H](O)[C@H](O)CO)OC[C@@]6(C)[C@@H]5CC[C@]43C)[C@@H]2C1` is reported as 98.7% (Leishmania mexicana; parasite growth, resazurin; 50 µM, amastigote).
With `O=C1NC(=S)S/C1=C\c1ccc(-c2ccc(N(c3ccccc3)c3ccccc3)cc2)cc1` the MBC was 250 mg/L (≈ 538 µM) (Staphylococcus epidermidis; microbial killing, broth dilution; ATCC12228).
`Cc1ccc(-c2nc3ccccc3s2)cc1NC(=O)c1cc([N+](=O)[O-])ccc1O` has an EC50 of over 10 µM (Leishmania mexicana; parasite growth; J774.A1; intracellular, amastigote).
`O=C1NC(=S)N/C1=C\c1ccc(-c2ccc(N(c3ccccc3)c3ccccc3)cc2)cc1` has an MBC of over 1000 mg/L (Staphylococcus epidermidis; microbial killing, broth dilution; ATCC12228).
With `Nc1ncnc2c1ncn2[C@@H]1O[C@H](CO)[C@@H](O)[C@H]1O` the inhibition was 17.9% (tubulin polymerisation, inhibitor; 10 µM).
`CC(=O)N1CCN(C(=O)N[C@]23CCC(C)(C)C[C@H]2C2=CC[C@@H]4[C@@]5(C)CC[C@@H]6OC(C)(C)OC[C@@]6(C)[C@@H]5CC[C@@]4(C)[C@]2(C)CC3)CC1` has an inhibition of 100% (Leishmania mexicana; parasite growth, resazurin; 50 µM, amastigote).
For `O=Cc1ccc(CO)o1`, the inhibition was 13.4% (tubulin polymerisation, inhibitor; 10 µM).
For `O=C(O)CN1C(=O)/C(=C/c2c3ccccc3c(-c3ccc(N(c4ccccc4)c4ccccc4)cc3)c3ccccc23)NC1=S`, the MBC was over 1000 mg/L (Staphylococcus epidermidis; microbial killing, broth dilution; ATCC12228).
With `CC(=O)O[C@@H]1c2c(ccc3ccc(=O)oc23)OC(C)(C)[C@@H]1OC(=O)C1(C)OC1C` (stereo partly drawn) the inhibition was 32.8% (tubulin polymerisation, inhibitor; 10 µM).
For `CC1(C)CC[C@]2(NC(=O)N[C@H]3C(O)O[C@H](CO)[C@@H](O)[C@@H]3O)CC[C@]3(C)C(=CC[C@@H]4[C@@]5(C)CC[C@@H]6OC(C)(C)OC[C@@]6(C)[C@@H]5CC[C@]43C)[C@@H]2C1` (stereo partly drawn), the inhibition was 97.2% (Leishmania mexicana; parasite growth, resazurin; 50 µM, amastigote).
